Measurements of several laboratories.
Protocols differ between the studies behind these lines.
Target: Protein kinase C gamma type (PRKCG, Homo sapiens, UniProt P05129)

SMILES	observed	action	technique	tested at	measurement	result
CCN(CC)CCNC(=O)c1c(C)[nH]c(/C=C2\C(=O)Nc3ccc(F)cc32)c1C	enzyme activity	inhibitor	–	10 µM	inhibition	32%
O=C(Nc1cnn(-c2csc(C(=O)NC3COC3)c2)c1)Nc1c(F)cccc1Cl	enzyme activity	inhibitor	–	5 µM	remaining activity	98.3%
COc1cc2ncnc(Nc3ccc(Oc4ccccc4)c(C)c3C)c2cc1OC	enzyme activity	inhibitor	–	1 µM	inhibition	1%
Cc1cc(NC(=O)c2cccc3cc(-c4cccc5[nH]nc(N)c45)ccc23)ccc1F	enzyme activity	inhibitor	–	0.1 µM	activity vs control	92%
CC(C)(O)[C@H]1CC[C@H](Nc2ccc3ncc(-c4cccc(C(F)(F)F)c4)n3n2)CC1	enzyme activity	inhibitor	–	1 µM	remaining activity	99%
Cc1ccc(-n2nc(C(C)(C)C)cc2NC(=O)Nc2ccc(OCCN3CCOCC3)c3ccccc23)cc1	enzyme activity	inhibitor	–	10 µM	inhibition	7%
C[C@@H](N)[C@H]1CC[C@H](C(=O)Nc2ccncc2)CC1	enzyme activity	inhibitor	TR-FRET	10 µM	inhibition	6.8%
Cc1cnc(NC2CCOCC2)nc1-n1cnc(C(=O)NC(CN)c2cc(F)cc(Cl)c2)c1 (stereo not shown)	enzyme activity	inhibitor	radiometric	1 µM	remaining activity	85%
CC/C(=N\NC(=O)NCc1cccc(O)c1)c1ccc(O)c(C)c1O	enzyme activity	inhibitor	–	0.1 µM	inhibition	3.6%
COc1cc(Nc2cnc(C#N)c(O[C@H](C)CN(C)C)n2)ncc1-c1cnn(C)c1	enzyme activity	inhibitor	radiometric	1 µM	remaining activity	90%
COc1cc(/C=C/C(=O)CC(=O)/C=C/c2ccc(O)c(OC)c2)ccc1O	enzyme activity	inhibitor	–	1 µM	activity vs control	85%
CNC(=O)c1cc(Oc2ccc(NC(=O)Nc3ccc(Cl)c(C(F)(F)F)c3)cc2)ccn1	enzyme activity	inhibitor	–	10 µM	inhibition	9%
FC(F)(F)Oc1cccc(-c2cnc3ccc(-c4ccncc4)nn23)c1	enzyme activity	inhibitor	radiometric	5 µM	activity vs control	76%
O=C1NC(=O)c2cc(Nc3ccc(F)cc3)c(Nc3ccc(F)cc3)cc21	cell-free assay	–	–	0.5 µM	remaining signal	102%
CC(C)(C)c1nc(-c2cccc(NS(=O)(=O)c3c(F)cccc3F)c2F)c(-c2ccnc(N)n2)s1	enzyme activity	inhibitor	radiometric	1 µM	remaining activity	102%
CC(C)c1ccc(NC(=O)c2cccs2)c(-c2nc3ccccc3[nH]c2=O)c1	enzyme activity	inhibitor	–	1 µM	activity vs control	106%
